HSF-1 act: increases HSF-1 driven luciferase reporter signal; AID 504408; 300,000 tested, 1.7% active; NIH3T3-HGL HSF-1 luciferase reporter, MG132, 8 h; 100% = twice DMSO control signal; activation, % at 9 µM;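 active means mean replicate activation of at least 50% with a set share of replicates each reaching 50%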;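 further: 0% = median of the neutral control wells and 100% = twice that signal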
HCV NS3 hel inh: HCV NS3 helicase inhibition | NS3 helicase DNA unwinding, Cy5 molecular beacon fluorescence | 290,000 tested, 0.56% active | inhibition, % at 10.9 µM | AID 1800;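 active means inhibition above the mean of all tested compounds plus 3 SD, set per campaign, cut at about 35% in these data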;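 further: 0% = DMSO wells and 100% = thioflavine S control wells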
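Material: hepatitis C virus NS3 helicase domain fragment enzyme; measured by: Cy5 fluorescence, 0 and 60 min reads; control set: DMSO and thioflavine S; incubation: 60 min unwinding reaction at 25 °C after ATP addition; read-out basis: % inhibition from 60/0 min fluorescence ratio, DMSO 0%, thioflavine S 100%; repeats: singlicate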
HSP90 refold inh: HSP90 refolding inhibition in rabbit reticulocyte lysate | luciferase refolding luminescence, 3 h | inhibition, % at 5.6 µM | 290,000 tested, 0.91% active | AID 1789;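 active means inhibition above the screen-wide mean plus 3 SD, computed separately per campaign, cut at about 16% in these data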;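 further: 0% = DMSO wells and 100% = 60 µM geldanamycin wells; inhibitors lower the luminescence because luciferase stays unfolded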
HSF1 inh: HSF1 inhibition. NIH3T3-HGL HSE-luciferase, MG132-induced, luminescence 8 h; stronger effect = lower value. activity change, negative = inhibition, % at 7.5 µM (by protocol). 300,000 tested, 0.77% active;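 active means more than half of replicate wells show activity change below -50%, luminescence cut by over half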;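 further: luciferase reports HSF-1 transcriptional activity via heat shock element; 0% = median of DMSO wells and -100% = zero luminescence signal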
Hep lipid drop: hepatic lipid droplet formation modulation. AML12 mouse hepatocytes, oleate lipid droplets, BODIPY imaging. inhibition, % at 6.5 µM. 240,000 tested, 0.4% active;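 active means lipid droplet intensity inhibited by at least 50%, with more than 500 cells counted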
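Test system: AML12 mouse liver cells; schedule: overnight exposure; technique: high-content imaging of BODIPY-stained droplets and DAPI nuclei; read-out: % inhibition of corrected integrated BODIPY droplet signal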
* hit, by the source's call; u = inconclusive; x = no result given. Rows were chosen to be rich in hits. Some 3.8% of all compounds tested hit in one or more screens of this group.

SMILES | HSF-1 act | HCV NS3 hel inh | HSP90 refold inh | HSF1 inh | Hep lipid drop
Cc1ccc(S(=O)(=O)NCCC(=O)N2CCC(C(N)=O)CC2)cc1C | -4 | x | x | -6 | x
COc1cc(-c2nnc(CSc3nnc(Nc4ccc(C(C)C)cc4)s3)o2)cc(OC)c1OC | 56* | -8 | 2 | 28 | 18
O=C(O)c1ccc([N+](=O)[O-])c(CS(=O)(=O)c2ccc(Cl)cc2)c1 | -14 | 9 | 2 | 2 | -1
O=C(Nc1ccc(N2CCN(C(=O)c3ccco3)CC2)cc1)c1ccco1 | 3 | 3 | -4 | 4 | 1
COc1cccc(-c2nc(=S)c3c(n2Cc2ccco2)CCCC3)c1 | 124* | 18 | 1 | 114 | -1
CC(C)CNS(=O)(=O)c1cc(C(=O)OCC(=O)c2ccc3c(c2)OCCO3)c(Cl)cc1Cl | 69* | 9 | 0 | 21 | -20
COc1cc(-c2cn(S(=O)(=O)c3cccc4nsnc34)nc2N)cc(OC)c1OC | 59* | -10 | 0 | 19 | -35
CC(=O)Oc1c(C)cc(Cl)cc1C(=O)Nc1ccc([N+](=O)[O-])cc1Cl | 56* | 4 | 1 | 21 | -54
O=[N+]([O-])c1cc([N+](=O)[O-])c2c(=Nc3ccccc3)n(-c3ccccc3)n(O)c2c1 | 28 | 21 | 1 | 22 | 1
COc1ccc(/C=C2\OC(=O)c3c(OC)cccc32)cc1OC | 76* | 1 | 1 | 39 | x
O=C(NCC(O)c1ccccc1)c1cccs1 (stereo not drawn) | 13 | -7 | -2 | 10 | 2
CCOc1ccc(N2CC(C(=O)NCCc3c[nH]c4ccc(C)cc34)CC2=O)cc1 (stereo not drawn) | -64 | 4 | 1 | -58* | -10
COc1cc(/C=N/NC(=O)c2cccc([N+](=O)[O-])c2)ccc1OCc1ccccc1 | 23 | 5 | 5 | 11 | -8
COc1ccc(C(=O)NCc2nnc(SCC(=O)N3CCC(C)CC3)o2)cc1OC | -74 | 1 | -2 | -67* | x
N#Cc1ccc(COc2cccc3cccnc23)cc1 | 38 | 1 | -1 | 18 | -2
CCOc1ccccc1C1c2cc3c(cc2OC(C)(N2CCCC2)C1C)OCO3 (stereo not drawn) | 5 | x | x | -3 | x
COc1cc(/C=C2/NC(=O)N(Cc3ccccc3F)C2=O)ccc1O | 107* | -6 | -3 | 69 | 8
COc1ccc(C(=O)CSc2nc(C)cc(=O)[nH]2)cc1C | -81 | -3 | 2 | -76* | x
CCN1CCCC1CN(Cc1cc2ccc(C)cc2[nH]c1=O)C(=S)Nc1cccc(OC)c1 (stereo not drawn) | 60* | -36 | 6 | 14 | -3
Cc1ccccc1CSCc1nc(N)nc(Nc2ccccc2C)n1 | 22 | -19 | -3 | 21 | 2
CCCCNC(=O)c1ccc2c(SCC(=O)O)c3c(nc2c1)CCCC3 | 12 | 16 | 3 | -7 | -73
CC(=O)Nc1ccc(NC(=O)CSc2nnc(-c3cccs3)n2N)cc1 | -11 | x | x | -5 | x
COc1ccc(C)c2sc(N(CCCN(C)C)C(=O)c3ccc(S(=O)(=O)N4CCc5ccccc5C4)cc3)nc12 | -44 | x | x | u | x
O=C(c1ccc(CSc2nc3ccncc3[nH]2)cc1)N1CCN(c2cccc(Cl)c2)CC1 | -13 | -62 | -2 | -2 | -22
CCOC(=O)c1c(S(=O)(=O)N2CCN(c3ccc(F)cc3)CC2)c(C)n(C)c1C | 8 | -1 | -2 | 5 | 17
SMILES | HSF-1 act | HCV NS3 hel inh | HSP90 refold inh | HSF1 inh | Hep lipid drop
O=C(CCc1nc(-c2cccs2)no1)NCc1ccc(F)cc1Cl | -88 | 6 | 2 | -85* | x
Cc1cc(N2C(=O)C3C4CC(C(Br)C4Br)C3C2=O)no1 (stereo not drawn) | 10 | -9 | -6 | 2 | 6
COc1ccc(NC(=O)Nc2ccccc2F)c(C)c1 | 23 | 6 | 0 | 0 | -5
Cc1cc(OCc2cc(C(=O)NC(C)c3c(C)nn(C)c3C)no2)cc(C)c1Cl (stereo not drawn) | 54* | -19 | -4 | 36 | 8
Cc1cc(C(=O)N2CCN(c3ccc(F)cc3)CC2)on1 | 5 | 11 | -5 | 2 | 6
Cc1cccc(CS(=O)(=O)c2ncc(Cl)c(C(=O)NCc3ccc4c(c3)OCO4)n2)c1 | 317* | 0 | 1 | 268 | 16
COc1ccccc1-c1cc(C(=O)NC(C)c2ccccc2)no1 (stereo not drawn) | -2 | 3 | 3 | -3 | x
CC(=O)c1ccc(N=C2C(=O)Nc3ccccc32)cc1 | 62* | -1 | -2 | 47 | 0
CC(C)OC(=O)c1cc2c(=O)[nH]c(C(Cl)(Cl)Cl)nc2o1 | x | 4 | 0 | x | 23
CC(Cc1ccccc1)C(=O)Nc1ccc(Br)cc1 (stereo not drawn) | 6 | -14 | 3 | 12 | -6
Cc1ccc(CSc2ncn(-c3ccccc3)n2)cc1 | 22 | -7 | 2 | 22 | -3
Cc1ccccc1NS(=O)(=O)c1cc(C(=O)N2CCc3ccccc3C2)ccc1C | 44 | -12 | 0 | 14 | x
Cc1ccc(NC(=O)c2cc(=O)[nH]c3ccccc23)cc1 | 4 | -4 | 1 | -5 | 9
Cc1cc(NC(=O)CSc2nnc(C)n2C)no1 | -68 | 3 | -1 | -59* | 10
Fc1ccc(C2NC(=S)NC3=C2N2CCC3CC2)cc1 (stereo not drawn) | 53* | -3 | -2 | 13 | 6
Cc1ccc(C)c(NC(=O)COC(=O)CC2c3ccccc3CCN2S(=O)(=O)c2ccc(F)cc2)c1 (stereo not drawn) | 16 | -9 | 1 | 4 | -28
N#Cc1ccccc1COC(=O)c1ccc(Br)o1 | -7 | -5 | -1 | -6 | 33
Cc1ccc(-c2[nH]ncc2/C=N/n2c(C)nc3ccccc3c2=O)cc1 | -60 | -10 | 0 | -52* | 2
Nc1c(C(=O)Nc2ccc(Cl)c(C(=O)O)c2)sc2nc3c(cc12)CCCC3 | 10 | 20 | 4 | 2 | 5
CCOc1ccc(CCNC(=O)CSc2nn(-c3ccc(C)c(Cl)c3)c(=S)s2)cc1OCC | x | -8 | 2 | x | 70*
CCOC(=O)Cn1c(=O)oc2cc(S(=O)(=O)NCCC(C)C)ccc21 | -75 | 2 | -2 | -70* | x
Cc1ccc(S(=O)(=O)N2CCOCC2)cc1NC(=O)COC(=O)c1cccnc1Cl | 54* | 18 | -1 | 6 | 14
CS(=O)(=O)N(CC(=O)O)c1ccc(C23CC4CC(CC(C4)C2)C3)cc1 | -72 | 17 | -3 | -65* | 1
CCc1ccc(NC(=O)C(C)OC(=O)c2cccc(S(=O)(=O)N3CCc4ccccc4C3)c2)cc1 (stereo not drawn) | 22 | 9 | 1 | -2 | 0
CSc1nc2ccc(NS(=O)(=O)c3ccc([N+](=O)[O-])cc3)cc2s1 | -91 | 4 | 1 | -89* | -10
